Active and inactive are the calls of the source.
How the values were obtained:
CAKI-1 = test: Antitumor activity against human Caki1 cells after 48 hrs by SRB assay; type: functional; conditions: CAKI-1, 48 h
In short: (§1)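 NCI in vitro human tumor cell line screen. Cells were exposed continuously to compound for 48 h at five concentration levels (100, 10, 1.0, 0.1 and 0.01). Growth was estimated by sulforhodamine B protein staining. GI50 is the concentration giving a 50% reduction in net protein increase relative to control cells over the incubation.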

A498 = test: Antitumor activity against human A498 cells after 48 hrs by SRB assay; type: functional; conditions: A498, 48 h; in short: as §1
786-0 = test: Antitumor activity against human 786-0 cells after 48 hrs by SRB assay; type: functional; conditions: 786-0, 48 h; for CC50: read-out: LC50 (the source's name); in short: as §1
SK-OV-3 = test: Antitumor activity against human SKOV3 cells after 48 hrs by SRB assay; type: functional; conditions: SK-OV-3, 48 h; in short: as §1
OVCAR-8 = test: Antitumor activity against human OVCAR8 cells after 48 hrs by SRB assay; type: functional; conditions: OVCAR-8, 48 h; in short: as §1
OVCAR-3 = test: Antitumor activity against human OVCAR-3 cells after 48 hrs by SRB assay; type: functional; conditions: OVCAR-3, 48 h; for CC50: read-out: LC50 (the source's name); in short: as §1
IGROV-1 = test: Antitumor activity against human IGROV1 cells after 48 hrs by SRB assay; type: functional; conditions: IGROV-1, 48 h; for CC50: read-out: LC50 (the source's name); in short: as §1
SNB-75 = test: Antitumor activity against human SNB75 cells after 48 hrs by SRB assay; type: functional; conditions: SNB-75, 48 h; in short: as §1
SF-539 = test: Antitumor activity against human SF539 cells after 48 hrs by SRB assay; type: functional; conditions: SF-539, 48 h; in short: as §1
ACHN = test: Antitumor activity against human ACHN cells after 48 hrs by SRB assay; type: functional; conditions: for CC50: read-out: LC50 (the source's name); in short: as §1
SF-295 = test: Antitumor activity against human SF295 cells after 48 hrs by SRB assay; type: functional; conditions: SF-295, 48 h; for CC50: read-out: LC50 (the source's name); in short: as §1
SF-268 = test: Antitumor activity against human SF268 cells after 48 hrs by SRB assay; type: functional; conditions: SF-268, 48 h; for CC50: read-out: LC50 (the source's name); in short: as §1
SW-620 = test: Antitumor activity against human SW620 cells after 48 hrs by SRB assay; type: functional; conditions: SW-620, 48 h
In short: (§2)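 NCI in vitro human tumor cell line screen. Continuous 48 h drug exposure at five concentrations (100, 10, 1.0, 0.1 and 0.01 µM). Cell growth estimated by sulforhodamine B protein staining. GI50 defined as the concentration giving 50% reduction in net protein increase versus control cells over the incubation.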

HCT-15 = test: Antitumor activity against human HCT15 cells after 48 hrs by SRB assay; type: functional; conditions: HCT-15, 48 h; in short: as §1
HCT-116 = test: Antitumor activity against human HCT116 cells after 48 hrs by SRB assay; type: functional; conditions: HCT-116, 48 h; in short: as §1
HCC 2998 = test: Antitumor activity against human HCC2998 cells after 48 hrs by SRB assay; type: functional; conditions: HCC 2998, 48 h; for CC50: read-out: LC50 (the source's name); in short: as §1
COLO 205 = test: Antitumor activity against human COLO205 cells after 48 hrs by SRB assay; type: functional; conditions: COLO 205, 48 h; for CC50: read-out: LC50 (the source's name); in short: as §1
NCI-H522 = test: Antitumor activity against human NCI-H522 cells after 48 hrs by SRB assay; type: functional; conditions: NCI-H522, 48 h; for CC50: read-out: LC50 (the source's name); in short: as §1
NCI-H460 = test: Antitumor activity against human NCI-H460 cells after 48 hrs by SRB assay; type: functional; conditions: NCI-H460, 48 h; for CC50: read-out: LC50 (the source's name); in short: as §1
NCI-H23 = test: Antitumor activity against human NCI-H23 cells after 48 hrs by SRB assay; type: functional; conditions: NCI-H23, 48 h; in short: as §1
NCI-H226 = test: Antitumor activity against human NCI-H226 cells after 48 hrs by SRB assay; type: functional; conditions: NCI-H226, 48 h; in short: as §1
HOP-92 = test: Antitumor activity against human HOP92 cells after 48 hrs by SRB assay; type: functional; conditions: HOP-92, 48 h; in short: as §1
HOP-62 = test: Antitumor activity against human HOP62 cells after 48 hrs by SRB assay; type: functional; conditions: HOP-62, 48 h; for CC50: read-out: LC50 (the source's name); in short: as §1
EKVX = test: Antitumor activity against human EKVX cells after 48 hrs by SRB assay; type: functional; conditions: for CC50: read-out: LC50 (the source's name); in short: as §1
A549 = test: Antitumor activity against human A549 cells after 48 hrs by SRB assay; type: functional; conditions: A549, 48 h; for CC50: read-out: LC50 (the source's name); in short: as §1
SR = test: Antitumor activity against human SR cells after 48 hrs by SRB assay; type: functional; in short: as §1
[1] = Antitumor activity against human […] cells after 48 hrs by SRB assay; type: functional; in short: as §1
MOLT-4 = test: Antitumor activity against human MOLT4 cells after 48 hrs by SRB assay; type: functional; conditions: MOLT-4, 48 h; in short: as §1
K562 = test: Antitumor activity against human K562 cells after 48 hrs by SRB assay; type: functional; conditions: K562, 48 h; in short: as §1
HL-60(TB) = test: Antitumor activity against human HL-60(TB) cells after 48 hrs by SRB assay; type: functional; conditions: HL-60, 48 h; in short: as §1
CCRF-CEM = test: Antitumor activity against human CCRF-CEM cells after 48 hrs by SRB assay; type: functional; conditions: for CC50: read-out: LC50 (the source's name); in short: as §1
NCI60 = test: Antitumor activity against human NCI60 cells at 1 uM; type: functional, cell-based
UO-31 = test: Antitumor activity against human UO31 cells after 48 hrs by SRB assay; type: functional; conditions: UO-31, 48 h; for CC50: read-out: LC50 (the source's name); in short: as §2
PC-3 = test: Antitumor activity against human PC3 cells after 48 hrs by SRB assay; type: functional; conditions: PC-3, 48 h; for CC50: read-out: LC50 (the source's name); in short: as §1
DU-145 = test: Antitumor activity against human DU145 cells after 48 hrs by SRB assay; type: functional; conditions: DU-145, 48 h; for CC50: read-out: LC50 (the source's name); in short: as §1
MDA-MB-231 = test: Antitumor activity against human MDA-MB-231 cells after 48 hrs by SRB assay; type: functional; conditions: MDA-MB-231, 48 h; in short: as §1
MDA-MB-435 = test: Antitumor activity against human MDA-MB-435 cells after 48 hrs by SRB assay; type: functional; conditions: MDA-MB-435, 48 h; in short: as §1
T47D = test: Antitumor activity against human T47D cells after 48 hrs by SRB assay; type: functional; conditions: for CC50: read-out: LC50 (the source's name); in short: as §2

## CSc1nc2c(c(=O)[nH]1)NC1=C(C(=O)c3ccccc31)C(c1ccc(F)cc1)N2 (stereo not given)
CAKI-1
  GI50: 3.3 µM
  LC50: > 100 µM
A498
  GI50: 4.88 µM
  LC50: 57.7 µM
786-0
  GI50: 12.4 µM
  CC50: 60.4 µM
SK-OV-3
  GI50: 14.1 µM
  LC50 (concentration killing 50% of cells): > 100 µM
OVCAR-8
  GI50: 13.1 µM
  LC50 (concentration causing 50% net cell kill): 95.2 µM
OVCAR-3
  GI50: 3.38 µM
  CC50: 61.8 µM
IGROV-1
  GI50: 11.3 µM
  CC50: > 100 µM
SNB-75
  GI50: 1.46 µM
  LC50: > 100 µM
SF-539
  GI50: 8.9 µM
  LC50 (concentration killing 50% of cells): 92 µM
ACHN
  GI50: 11.6 µM
  CC50: > 100 µM
SF-295
  GI50: 3.67 µM
  CC50: > 100 µM
SF-268
  GI50: 12.7 µM
  CC50: > 100 µM
SW-620
  GI50: 4.48 µM
  LC50: > 100 µM
HCT-15
  GI50: 4.57 µM
  LC50 (concentration killing 50% of starting cells): > 100 µM
HCT-116
  GI50: 7.23 µM
  LC50 (50% lethal concentration): 44.7 µM
HCC 2998
  GI50: 12.2 µM
  CC50: 76.1 µM
COLO 205
  GI50: 13 µM
  CC50: > 100 µM
NCI-H522
  GI50: 3.17 µM
  CC50: > 100 µM
NCI-H460
  GI50: 5.1 µM
  CC50: > 100 µM
NCI-H23
  GI50: 13.5 µM
  LC50: > 100 µM
NCI-H226
  GI50: 15.3 µM
  LC50: > 100 µM
HOP-92
  GI50: 9.52 µM
  LC50: > 100 µM
HOP-62
  GI50: 11.9 µM
  CC50: 95.6 µM
EKVX
  GI50: 18.2 µM
  CC50: > 100 µM
A549
  GI50: 12.6 µM
  CC50: > 100 µM
SR
  GI50: 6.31 µM
  LC50 (concentration killing 50% of cells): > 100 µM
[1]
  GI50: 4.2 µM
  LC50: > 100 µM
MOLT-4
  GI50: 19.5 µM
  LC50: > 100 µM
K562
  GI50: 4.05 µM
  LC50: > 100 µM
HL-60(TB)
  GI50: 6.54 µM
  LC50: > 100 µM
CCRF-CEM
  GI50: 8.16 µM
  CC50: > 100 µM
NCI60
  Activity: Active
UO-31
  GI50: 16.3 µM
  CC50: > 100 µM
PC-3
  GI50: 7.72 µM
  CC50: > 100 µM
DU-145
  GI50: 16.2 µM
  CC50: > 100 µM
MDA-MB-231
  GI50: 12.6 µM
  LC50 (lethal concentration, 50% net cell kill): > 100 µM
MDA-MB-435
  GI50: 1.65 µM
  LC50: > 100 µM
T47D
  GI50: 14.2 µM
  CC50: > 100 µM

## CSc1nc2c(c(=O)[nH]1)NC1=C(C(=O)c3ccccc31)C(c1ccccc1)N2 (stereo not given)
CAKI-1
  GI50: 2.18 µM
  LC50: > 100 µM
A498
  GI50: 2 µM
  LC50: > 100 µM
786-0
  GI50: 6.44 µM
  CC50: > 100 µM
SK-OV-3
  GI50: 7.65 µM
  LC50 (concentration killing 50% of cells): > 100 µM
OVCAR-8
  GI50: 19.1 µM
  LC50 (concentration causing 50% net cell kill): > 100 µM
OVCAR-3
  GI50: 2.12 µM
  CC50: 46.4 µM
IGROV-1
  GI50: 4.54 µM
  CC50: > 100 µM
SNB-75
  GI50: 1.27 µM
  LC50: > 100 µM
SF-539
  GI50: 2.84 µM
  LC50 (concentration killing 50% of cells): > 100 µM
ACHN
  GI50: 3.73 µM
  CC50: > 100 µM
SF-295
  GI50: 1.91 µM
  CC50: > 100 µM
SF-268
  GI50: 4.55 µM
  CC50: > 100 µM
SW-620
  GI50: 2.92 µM
  LC50: > 100 µM
HCT-15
  GI50: 2.8 µM
  LC50 (concentration killing 50% of starting cells): > 100 µM
HCT-116
  GI50: 4.21 µM
  LC50 (50% lethal concentration): > 100 µM
HCC 2998
  GI50: 6.75 µM
  CC50: > 100 µM
COLO 205
  GI50: 3.53 µM
  CC50: > 100 µM
NCI-H522
  GI50: 1.41 µM
  CC50: > 100 µM
NCI-H460
  GI50: 3.16 µM
  CC50: > 100 µM
NCI-H23
  GI50: 5.82 µM
  LC50: > 100 µM
NCI-H226
  GI50: 4.2 µM
  LC50: > 100 µM
HOP-92
  GI50: 12 µM
  LC50: > 100 µM
HOP-62
  GI50: 5.37 µM
  CC50: > 100 µM
EKVX
  GI50: 12.8 µM
  CC50: > 100 µM
A549
  GI50: 6.98 µM
  CC50: > 100 µM
SR
  GI50: 1.51 µM
  LC50 (concentration killing 50% of cells): > 100 µM
[1]
  GI50: 3.01 µM
  LC50: > 100 µM
MOLT-4
  GI50: 5.24 µM
  LC50: > 100 µM
K562
  GI50: 1.27 µM
  LC50: > 100 µM
HL-60(TB)
  GI50: 2.51 µM
  LC50: > 100 µM
CCRF-CEM
  GI50: 5.92 µM
  CC50: > 100 µM
NCI60
  Activity: Active
UO-31
  GI50: 5.23 µM
  CC50: > 100 µM
PC-3
  GI50: 3.64 µM
  CC50: > 100 µM
DU-145
  GI50: 13.4 µM
  CC50: > 100 µM
MDA-MB-231
  GI50: 4.09 µM
  LC50 (lethal concentration, 50% net cell kill): > 100 µM
MDA-MB-435
  GI50: 0.49 µM
  LC50: > 100 µM
T47D
  GI50: 4.61 µM
  CC50: > 100 µM

From ChEMBL document CHEMBL1151801, “Synthesis of new indeno[1,2-e]pyrimido[4,5-b][1,4]diazepine-5,11-diones as potential antitumor agents” (2008)
